Source: ChEMBL document CHEMBL1132203, “Synthesis and biological properties of novel pyridinioalkanoyl thiolesters (PATE) as anti-HIV-1 agents that target the viral nucleocapsid protein zinc fingers” (J Med Chem, 1999)

Legend:
[1] = tested on: Human immunodeficiency virus 1; test: Effective antiviral concentration against HIV-1 infected CEM-SS cells; assay type: functional, organism-based; details: Human immunodeficiency virus 1, CEM-SS
Procedure, shortened: (§1)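 CEM-SS cells infected with HIV-1 RF at MOI 0.01, scored by XTT dye-reduction cytoprotection. EC50 is the concentration giving 50% protection of infected cells. IC50 is the concentration causing 50% cytotoxicity (growth inhibition). High test concentration 316 μM.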

[2] = tested on: Human immunodeficiency virus 1; test: Antiviral activity against HIV-1 infected CEM-SS cells was determined in XTT cytoprotection assay; assay type: functional, organism-based; details: Human immunodeficiency virus 1, CEM-SS; procedure, shortened: as §1
[3] = tested on: Human immunodeficiency virus 1; test: Nucleocapsid p7 protein (NCp7) zinc finger domain reactivity was measured by Trp37 fluorescence assay expressed as the average decrease in relative fluorescence units over 30 min; assay type: functional
Procedure, shortened: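 Recombinant HIV-1 NCp7 (pET3A construct expressed in E. coli BL21); intrinsic fluorescence of Trp37 in the C-terminal zinc finger monitored over 30 min after compound addition. Value is the mean fall in relative fluorescence units per minute across 30 min, taken as a readout of Zn ejection. Dithiane or DIBA-1 served as reference. Where glutathione pretreatment was used, 2 mM compound was held 2 h at 37 °C with 2–8 M excess reduced glutathione, then diluted 40-fold to 50 μM final compound.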

[4] = target: Human immunodeficiency virus type 1 reverse transcriptase (Human immunodeficiency virus 1, UniProt Q72547); test: 50% Inhibitory activity against reverse transcriptase; No inhibition at a highest dose of 100 uM
Procedure, shortened: (§2)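 Top test level 100 μM; IC50 is the concentration inhibiting 50% of the indicated activity, with reference inhibitors run as positive controls. Integrase uses recombinant HIV-1 integrase, scored on 3'-processing and strand transfer. Protease uses recombinant HIV-1 protease cleaving the peptide Ala-Ser-Glu-Asn-Try-Pro-Ile-Val-amide, read by HPLC. Reverse transcriptase uses recombinant HIV-1 RT on rAdT and rCdG template/primers.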

[5] = target: Human immunodeficiency virus type 1 integrase (Human immunodeficiency virus 1, UniProt Q7ZJM1); test: 50% Inhibitory activity against Integrase; No inhibition at a highest dose of 100 uM; procedure, shortened: as §2
[6] = 50% Inhibitory activity against attachment; No inhibition at a highest dose of 100 uM
[7] = target: Human immunodeficiency virus type 1 protease (Human immunodeficiency virus 1, UniProt Q72874); test: 50% Inhibitory activity against protease; No inhibition at a highest dose of 100 uM; procedure, shortened: as §2
[8] = 50% Inhibitory activity against fusion; No inhibition at a highest dose of 100 uM

Sequence of Human immunodeficiency virus type 1 integrase (Q7ZJM1 whole entry): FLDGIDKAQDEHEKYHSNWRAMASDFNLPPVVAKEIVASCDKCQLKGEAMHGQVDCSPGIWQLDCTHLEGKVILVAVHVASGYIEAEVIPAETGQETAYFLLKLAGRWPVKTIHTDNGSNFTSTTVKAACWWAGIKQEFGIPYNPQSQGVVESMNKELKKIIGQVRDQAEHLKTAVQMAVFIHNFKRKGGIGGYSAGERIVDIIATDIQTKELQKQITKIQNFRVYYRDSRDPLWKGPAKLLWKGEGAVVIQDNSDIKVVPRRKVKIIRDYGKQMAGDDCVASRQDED

NS(=O)(=O)c1ccc(NC(=O)CNC(=O)c2ccccc2SSc2ccccc2C(=O)NCC(=O)Nc2ccc(S(N)(=O)=O)cc2)cc1
EC50 [1]: 1.6 µM
IC50 [2]: 17.6 µM
Activity [3]: 7.9 RFU min-1

O=C(CCCC[n+]1ccccc1)Sc1ccccc1C(=O)Nc1ccc(S(=O)(=O)c2ccc(NS(=O)(=O)Cc3ccccc3[N+](=O)[O-])cc2)cc1.[Br-]
EC50 [1]: 2.9 µM
IC50 [2]: > 316 µM
Activity [3]: 0.86 RFU min-1

NS(=O)(=O)c1ccc(Cn2sc3ccccc3c2=O)cc1
EC50 [1]: 13.8 µM
IC50 [2]: 53.7 µM
Activity [3]: 2.7 RFU min-1

CC(=O)NS(=O)(=O)c1ccc(NC(=O)c2ccccc2SC(=O)CCCCC[n+]2ccccc2)cc1.[Br-]
EC50 [1]: 10.5 µM
IC50 [2]: 69.7 µM
Activity [3]: 1.9 RFU min-1

O=C(CCCC[n+]1ccccc1)Sc1ccccc1C(=O)Nc1ccc(S(=O)(=O)c2ccc([N+](=O)[O-])cc2)cc1.[Br-]
EC50 [1]: 5.5 µM
IC50 [2]: > 316 µM
IC50 [4]: No inhibition
IC50 [5]: No inhibition
Zinc finger reactivity [3]: 4.1 RFU min-1
IC50 [6]: No inhibition

CC(=O)NS(=O)(=O)c1ccc(NC(=O)c2ccccc2SC(=O)CCCCBr)cc1
EC50 [1]: 3.8 µM
IC50 [2]: 184 µM
IC50 [4]: No inhibition
IC50 [5]: No inhibition
Zinc finger reactivity [3]: 1.8 RFU min-1
IC50 [7]: No inhibition
IC50 [6]: No inhibition
IC50 [8]: No inhibition

CC(=O)NS(=O)(=O)c1ccc(NC(=O)c2ccccc2SC(=O)CCCC[n+]2ccccc2)cc1.[Br-]
EC50 [1]: 6.2 µM
IC50 [2]: > 316 µM
IC50 [4]: No inhibition
IC50 [5]: No inhibition
Zinc finger reactivity [3]: 3.6 RFU min-1
IC50 [7]: No inhibition
IC50 [6]: No inhibition

CC(=O)Nc1ccc(S(=O)(=O)Nc2ccc(S(=O)(=O)c3ccc(-n4sc5ccccc5c4=O)cc3)cc2)cc1
EC50 [1]: 9.6 µM
IC50 [2]: 188 µM
Activity [3]: 7.9 RFU min-1

CC(=O)NS(=O)(=O)c1ccc(NC(=O)c2ccccc2SC(=O)CCC[n+]2ccccc2)cc1.[Br-]
EC50 [1]: 10.1 µM
IC50 [2]: 175 µM
Activity [3]: 2.2 RFU min-1

CC(=O)Nc1ccc(S(=O)(=O)c2ccc(NC(=O)c3ccccc3SSc3ccccc3C(=O)Nc3ccc(S(=O)(=O)c4ccc(NC(C)=O)cc4)cc3)cc2)cc1
EC50 [1]: 1.5 µM
IC50 [2]: 160 µM
Activity [3]: 5.9 RFU min-1

COc1ccc(C(=O)Sc2ccccc2C(=O)Nc2ccc(S(=O)(=O)NC(C)=O)cc2)cc1
EC50 [1]: 2.8 µM
IC50 [2]: 43.7 µM
Activity [3]: 3.5 RFU min-1

CC(=O)Nc1cccc(S(=O)(=O)c2cccc(NC(=O)c3ccccc3SC(=O)CCCC[n+]3ccccc3)c2)c1.[Br-]
EC50 [1]: 4.9 µM
IC50 [2]: 205 µM
Activity [3]: 1.1 RFU min-1

NS(=O)(=O)c1ccc(CCn2sc3ccccc3c2=O)cc1
EC50 [1]: 2 µM
IC50 [2]: 45.5 µM
Activity [3]: 2.7 RFU min-1

O=C(Nc1ccc(S(=O)(=O)c2ccc(NC(=O)c3ccccc3SSc3ccccc3C(=O)Nc3ccc(S(=O)(=O)c4ccc(NC(=O)c5ccc([N+](=O)[O-])cc5)cc4)cc3)cc2)cc1)c1ccc([N+](=O)[O-])cc1
EC50 [1]: 78 µM
IC50 [2]: > 316 µM
Activity [3]: 2.9 RFU min-1

COc1ccc(C(=O)Nc2ccc(S(=O)(=O)c3ccc(NC(=O)c4ccccc4SSc4ccccc4C(=O)Nc4ccc(S(=O)(=O)c5ccc(NC(=O)c6ccc(OC)cc6)cc5)cc4)cc3)cc2)cc1
EC50 [1]: 3.8 µM
IC50 [2]: 79.6 µM
Activity [3]: 6.9 RFU min-1

Nc1ccc(S(=O)(=O)c2ccc(NC(=O)c3ccccc3SSc3ccccc3C(=O)Nc3ccc(S(=O)(=O)c4ccc(N)cc4)cc3)cc2)cc1
EC50 [1]: 4.3 µM
IC50 [2]: > 316 µM
Activity [3]: 3.3 RFU min-1

O=C(Nc1ccc(S(=O)(=O)c2ccc([N+](=O)[O-])cc2)cc1)c1ccccc1SSc1ccccc1C(=O)Nc1ccc(S(=O)(=O)c2ccc([N+](=O)[O-])cc2)cc1
EC50 [1]: 12.2 µM
IC50 [2]: > 316 µM
Activity [3]: 2.9 RFU min-1

CC(=O)NS(=O)(=O)c1ccc(NC(=O)c2ccccc2SC(=O)CCCC[n+]2cccc(Cl)c2)cc1.[Br-]
EC50 [1]: 54 µM
IC50 [2]: 264 µM
Activity [3]: 0.2 RFU min-1

O=C(CCCCBr)Sc1ccccc1C(=O)Nc1ccc(S(=O)(=O)c2ccc([N+](=O)[O-])cc2)cc1
EC50 [1]: 1.6 µM
IC50 [2]: 21.7 µM
Activity [3]: 1 RFU min-1

Nc1cccc(S(=O)(=O)c2cccc(NC(=O)c3ccccc3SSc3ccccc3C(=O)Nc3cccc(S(=O)(=O)c4cccc(N)c4)c3)c2)c1
EC50 [1]: 1 µM
IC50 [2]: 81.5 µM
Activity [3]: 0.92 RFU min-1

CC(=O)Nc1cccc(S(=O)(=O)c2cccc(NC(=O)c3ccccc3SSc3ccccc3C(=O)Nc3cccc(S(=O)(=O)c4cccc(NC(C)=O)c4)c3)c2)c1
EC50 [1]: 0.62 µM
IC50 [2]: 59.1 µM
Activity [3]: 2 RFU min-1

CC(=O)NS(=O)(=O)c1ccc(NC(=O)c2cccc(NC(=O)CCCl)c2)cc1
EC50 [1]: 38 µM
IC50 [2]: 103 µM
Activity [3]: 3.9 RFU min-1
